The text below walks through data of PubChem BioAssay.

Assay [1] can be described thus: Her2 expression decrease, cell viability multiplex – SKBR3 breast tumor cells, AlphaScreen, ATP viability, primary screen (AID 461;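 active = Her2 level under about 52% in both replicate screens, with viability over 70% of control, limit read from the data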;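 as to Her2 level: lower value means less Her2 protein in the cells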;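 as to viability: percent of carrier control wells set as 100% viability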). Conditions: SKBR3 Her2 protein level, 18-24 h, measured here: SKBR3 viability, ATP luminescence, at 10 µM. A general note: Alpha assays give light when donor and acceptor beads are brought close together.
The target in assay [2] is Receptor tyrosine-protein kinase erbB-2 (Homo sapiens) (UniProt P04626). The assay is described as above. Conditions: 18-24 h, at 10 µM, stronger effect = lower value.
A short description of assay [3]: reduced viability of SK-BR-3 breast cancer cells – cell-based, 24 h, human, pilot screen (AID 572).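 Also: compound exposure lasted between 18 and 24 h rather than exactly 24 h; 100% = carrier-treated control wells.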 Conditions: SK-BR-3 viability, CellTiter-Glo luminescence, at 10 µM, stronger effect = lower value. (In general: ATP-based viability assays read luminescence as a measure of living cells.)
The nature of assay [4]: HUVEC growth inhibition – cell-based, human, primary screen (AID 575;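 active = viability at or below 30% in both replicate assays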;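 also: 100% = median of untreated cell wells with 0.1% DMSO on each plate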). Conditions: HUVEC proliferation, CellTiter-Glo luminescence, 72 h; at 10 µM; stronger effect = lower value. In outline:
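material = primary HUVEC, no more than 12 passages | input = 1250 cells per well | controls = vehicle and MePR control wells | measured by = CTG luminescence | times = 72 h compound incubation | format = collagen-coated 384-well format | read-out = % viability vs DMSO wells | doses = single 10 µM dose, 0.1% DMSO, from 5x medium stock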

Assay [5] in a line: H69AR cell proliferation blockers – human, duplicate replicates, primary screen (AID 580;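 active = viability at or under a set limit in both replicates, limit being median viability minus 3 SD, cut at about 48% in these data, passing the limit was not always enough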;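 also: 100% = mean luminescence of untreated wells and 0% = no signal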). Conditions: H69AR lung tumor cells viability, ATP luminescence, 72 h; at 10 µM; stronger effect = lower value.
Assay [6] is described as follows: MRP1 drug-resistance reversers in H69AR cells – cell-based, doxorubicin co-treatment, pilot screen (AID 601;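 active = viability loss from added drug above about 55%, and viability with drug at most 40%, in both replicates, limit read from the data, passing the limit was not always enough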). Conditions: CellTiter-Glo, 72 h, at 10 µM; for differential viability (reversal): stronger effect = higher value.
Assay [7] in a line: yeast transport mutant growth inhibition pilot in 384-well plates, post-Golgi transport modulator project (AID 636; in the data active = inhibition above about 31%). Conditions: absorbance 615 nm, about 18 h, stronger effect = higher value.
A short description of assay [8]: growth suppression of yeast trafficking mutant, preliminary HTS, modulators of trafficking downstream of Golgi apparatus project, 1536-format plate, OD 615 nm (AID 637; in the data active = inhibition above about 30%). Conditions: yeast transport mutant growth, absorbance 615 nm, 18 h; stronger effect = higher value.
The mark [9] stands for this setting: H69AR cells + 2 uM doxorubicin, measured here: viability with 2 uM doxorubicin, stronger effect = lower value.
Setting [10] is: H69AR cells, compound alone cytotoxicity.

The source made the active and inactive calls.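 The calls were made as follows, unless noted: active = viability at or below 10% of carrier control in both of two separate runs; inconclusive = viability at or below 10% in only one of the two runs; inactive = the rest.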

Receptor tyrosine-protein kinase erbB-2 (Homo sapiens), sequence (P04626 whole entry, looked up): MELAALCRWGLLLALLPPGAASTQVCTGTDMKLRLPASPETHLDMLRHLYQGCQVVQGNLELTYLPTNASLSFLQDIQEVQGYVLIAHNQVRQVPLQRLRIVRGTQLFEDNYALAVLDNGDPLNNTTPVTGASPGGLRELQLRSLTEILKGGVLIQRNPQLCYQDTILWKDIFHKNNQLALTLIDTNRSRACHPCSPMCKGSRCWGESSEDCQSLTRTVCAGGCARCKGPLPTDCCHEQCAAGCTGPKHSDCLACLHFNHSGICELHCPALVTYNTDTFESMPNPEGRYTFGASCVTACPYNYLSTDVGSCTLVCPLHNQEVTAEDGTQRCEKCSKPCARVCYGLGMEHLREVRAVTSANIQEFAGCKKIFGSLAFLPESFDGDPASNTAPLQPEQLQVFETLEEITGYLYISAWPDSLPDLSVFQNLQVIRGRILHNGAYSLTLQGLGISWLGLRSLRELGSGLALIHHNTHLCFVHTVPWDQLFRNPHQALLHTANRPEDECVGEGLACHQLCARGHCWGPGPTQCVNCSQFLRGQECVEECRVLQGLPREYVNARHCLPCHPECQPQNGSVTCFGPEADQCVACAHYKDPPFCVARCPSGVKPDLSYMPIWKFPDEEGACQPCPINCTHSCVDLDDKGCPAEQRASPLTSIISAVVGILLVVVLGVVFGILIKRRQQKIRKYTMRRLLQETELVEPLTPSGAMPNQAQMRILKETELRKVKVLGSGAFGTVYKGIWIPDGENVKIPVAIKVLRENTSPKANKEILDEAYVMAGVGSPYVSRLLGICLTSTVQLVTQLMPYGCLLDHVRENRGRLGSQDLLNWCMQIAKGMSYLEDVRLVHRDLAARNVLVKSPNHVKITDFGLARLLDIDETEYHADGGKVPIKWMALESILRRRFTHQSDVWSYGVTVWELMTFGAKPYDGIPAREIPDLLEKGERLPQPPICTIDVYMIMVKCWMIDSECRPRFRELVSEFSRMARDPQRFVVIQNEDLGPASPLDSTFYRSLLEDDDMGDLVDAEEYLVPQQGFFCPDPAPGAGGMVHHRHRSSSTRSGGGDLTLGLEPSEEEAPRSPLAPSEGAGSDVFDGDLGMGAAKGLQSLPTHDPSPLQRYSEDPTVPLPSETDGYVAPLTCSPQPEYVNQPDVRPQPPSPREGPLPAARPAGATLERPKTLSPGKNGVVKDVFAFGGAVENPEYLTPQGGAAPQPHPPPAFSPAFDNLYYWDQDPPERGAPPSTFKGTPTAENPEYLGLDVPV

For the molecule `CCOC(=O)N1CCN(C(=O)c2cccn3c(=O)c4sccc4nc23)CC1`, the viability in assay [1] is 89.5%; in assay [3], 89.5% (inactive); in assay [4] it was 106% (inactive); in assay [5] it was 90.8% (inactive); in assay [6] (setting [9]), 104%; in assay [6] (setting [10]), 90.8%. Further, the Her2 level in assay [2] is 93.5% (inactive). The differential viability (reversal) in assay [6] (H69AR cells + 2 uM doxorubicin) is -12.8% (inactive). Moreover, the inhibition in assay [7] is 3.6% (inactive); in assay [8], -0.33% (inactive).
In the case of `Cc1ccccc1-c1nc(CN2CCC(C(=O)NCCCN3CCCC3)CC2)c(C)o1`, the viability is 81.5% in assay [1]; 81.5% (inactive) in assay [3]; 63% (inactive) in assay [4]; 98.2% (inactive) in assay [5]; 89.3% in assay [6] (setting [9]); 98.2% in assay [6] (setting [10]). Further, in assay [2], the Her2 level is 91.5% (inactive). Also, in assay [6] (H69AR cells + 2 uM doxorubicin), the differential viability (reversal) is 8.91% (inactive). The inhibition is 1.32% (inactive) in assay [7] and 0.55% (inactive) in assay [8].
In the case of `O=C(Nc1ccccc1)N1C(=O)C2(OCCO2)c2ccccc21`, the viability in assay [1] is 114%; in assay [3], 114% (inactive); in assay [4], 100% (inactive); in assay [5], 87% (inactive); in assay [6] (setting [9]) it was 98.8%; in assay [6] (setting [10]), 87%. Also, in assay [2], the Her2 level was 118% (inactive). Also, the differential viability (reversal) in assay [6] (H69AR cells + 2 uM doxorubicin) is -11.8% (inactive). The inhibition is -0.79% (inactive) in assay [7] and 1.64% (inactive) in assay [8].
Consider `Cc1cccc(OCCCC(=O)O)c1`, for which the viability in assay [1] was 101%; in assay [3] it was 101% (inactive); in assay [4], 93.5% (inactive); in assay [5], 89.4% (inactive); in assay [6] (setting [9]), 93.5%; in assay [6] (setting [10]) it was 89.4%. Besides, the Her2 level in assay [2] is 102% (inactive). Besides, in assay [6] (H69AR cells + 2 uM doxorubicin), the differential viability (reversal) is -4.09% (inactive). Further, the values for the inhibition in assay [7] and in assay [8] were -4.73% (inactive) and -6.83% (inactive), respectively.
For the molecule `Cc1cc(C)nc(N2CCCC(C(=O)Nc3nc4ccc(S(C)(=O)=O)cc4s3)C2)n1` (stereo not given), the viability is 80.5% in assay [1]; 80.5% (inactive) in assay [3]; 79.5% (inactive) in assay [4]; 83.7% (inactive) in assay [5]; 93.2% in assay [6] (setting [9]); 83.7% in assay [6] (setting [10]). Besides, the Her2 level in assay [2] is 90% (inactive). In addition, in assay [6] (H69AR cells + 2 uM doxorubicin), the differential viability (reversal) is -9.45% (inactive). Moreover, the figures for the inhibition in assay [7] and in assay [8] were 0% (inactive) and 10.8% (inactive), respectively.
Turning to `O=S(=O)(c1ccc(OCC(O)CN2CCC(Cc3ccccc3)CC2)cc1)N1CCOCC1` (stereo not given), the viability is 81.5% in assay [1]; 81.5% (inactive) in assay [3]; 73.4% (inactive) in assay [4]; 84.8% (inactive) in assay [5]; 94.2% in assay [6] (setting [9]); 84.8% in assay [6] (setting [10]). In addition, in assay [2], the Her2 level is 81.5% (inactive). For the same molecule, the differential viability (reversal) in assay [6] (H69AR cells + 2 uM doxorubicin) is -9.48% (inactive). The inhibition in assay [7] is -6.45% (inactive); in assay [8], -5.24% (inactive).
In the case of `CN(C)c1ccc(-c2nn3c(-c4ccc(Cl)cc4Cl)nnc3s2)cc1`, the viability is 100% in assay [1]; 100% (inactive) in assay [3]; 46.7% (inactive) in assay [4]; 15.1% (active) in assay [5]; 57.7% in assay [6] (setting [9]); 15.1% in assay [6] (setting [10]). The Her2 level in assay [2] is 71% (inactive). In assay [6] (H69AR cells + 2 uM doxorubicin), the differential viability (reversal) was -42.6% (inactive). Also, the inhibition in assay [7] is -6.08% (inactive); in assay [8] it was 5.08% (inactive).
`CCC(C)NC(=O)C1(C)CCC(=O)N1CCc1ccc(OC)c(OC)c1` (stereo not given): the viability was 104% in assay [1]; 104% (inactive) in assay [3]; 95.4% (inactive) in assay [4]; 86.1% (inactive) in assay [5]; 94.2% in assay [6] (setting [9]); 86.1% in assay [6] (setting [10]). Also, the Her2 level in assay [2] is 95% (inactive). For the same molecule, the differential viability (reversal) in assay [6] (H69AR cells + 2 uM doxorubicin) is -8.14% (inactive). Moreover, the inhibition was -1.04% (inactive) in assay [7] and -1.27% (inactive) in assay [8].
As for `C=CCOc1nc(N(C)C)nc(N(C)C)n1`, the viability was 92.5% in assay [1]; 92.5% (inactive) in assay [3]; 93.9% (inactive) in assay [4]; 98.2% (inactive) in assay [5]; 88.8% in assay [6] (setting [9]); 98.2% in assay [6] (setting [10]). Further, in assay [2], the Her2 level is 87% (inactive). Moreover, the differential viability (reversal) in assay [6] (H69AR cells + 2 uM doxorubicin) is 9.33% (inactive). Moreover, the inhibition in assay [7] is -4.67% (inactive); in assay [8], 1.31% (inactive).
Regarding `CCOC(=O)N1CCN(C(=O)CSc2nnc(-c3cc(OC)cc(OC)c3)o2)CC1`, the viability was 86.5% in assay [1]; 86.5% (inactive) in assay [3]; 92.7% (inactive) in assay [4]; 85.7% (inactive) in assay [5]; 89.5% in assay [6] (setting [9]); 85.7% in assay [6] (setting [10]). For the same molecule, in assay [2], the Her2 level is 75.5% (inactive). Besides, the differential viability (reversal) in assay [6] (H69AR cells + 2 uM doxorubicin) was -3.85% (inactive). Moreover, the inhibition in assay [7] was -5.66% (inactive); in assay [8], -1% (inactive).
As to `CCOC(=O)N1CCN(C(=O)Cn2ncn3nc(-c4cccs4)cc3c2=O)CC1`, the viability was 97% in assay [1]; 97% (inactive) in assay [3]; 111% (inactive) in assay [4]; 90.9% (inactive) in assay [5]; 101% in assay [6] (setting [9]); 90.9% in assay [6] (setting [10]). Also, the Her2 level in assay [2] is 136% (inactive). The differential viability (reversal) in assay [6] (H69AR cells + 2 uM doxorubicin) is -9.68% (inactive). Besides, the inhibition was 1.71% (inactive) in assay [7] and 0.33% (inactive) in assay [8].
Turning to `COc1ccc(C2C(C(=O)c3sc(C)nc3C)=C(O)C(=O)N2CCN(C)C)cc1OC` (stereo not given), the viability in assay [1] was 108%; in assay [3] it was 108% (inactive); in assay [4], 99.3% (inactive); in assay [5] it was 86.7% (inactive); in assay [6] (setting [9]) it was 94.8%; in assay [6] (setting [10]) it was 86.7%. Further, the Her2 level in assay [2] was 111% (inactive). Besides, in assay [6] (H69AR cells + 2 uM doxorubicin), the differential viability (reversal) was -8.1% (inactive). Moreover, the values for the inhibition in assay [7] and in assay [8] were -2.27% (inactive) and -2.79% (inactive), respectively.
For the molecule `NC(=O)C(Cc1ccccc1)NS(=O)(=O)c1ccc(N2CCCC2=O)cc1` (stereo not given), the viability is 90.5% in assay [1]; 90.5% (inactive) in assay [3]; 108% (inactive) in assay [4]; 101% (inactive) in assay [5]; 90% in assay [6] (setting [9]); 101% in assay [6] (setting [10]). Moreover, the Her2 level in assay [2] was 92% (inactive). The differential viability (reversal) in assay [6] (H69AR cells + 2 uM doxorubicin) is 10.9% (inactive). Besides, the figures for the inhibition in assay [7] and in assay [8] were -3.87% (inactive) and 1.48% (inactive), respectively.
In the case of `CN(Cc1ccccc1)c1nc2c(c(=O)[nH]c(=O)n2C)n1Cc1ccccc1Cl`, the viability in assay [1] is 114%; in assay [3] it was 114% (inactive); in assay [4], 82.2% (inactive); in assay [5], 85.4% (inactive); in assay [6] (setting [9]) it was 80.4%; in assay [6] (setting [10]) it was 85.4%. The Her2 level in assay [2] is 87.5% (inactive). Moreover, in assay [6] (H69AR cells + 2 uM doxorubicin), the differential viability (reversal) was 4.96% (inactive). Moreover, the inhibition in assay [7] was -5.2% (inactive); in assay [8], 8.36% (inactive).

Broadly, the viability is a read-out of living cells in per cent, often relative to untreated cells. A word on the inhibition: it is the change of the read-out against control, counted positive when it falls.
